According to ChEMBL document CHEMBL2321843, “Opioid peptidomimetics: leads for the design of bioavailable mixed efficacy μ opioid receptor (MOR) agonist/δ opioid receptor (DOR) antagonist ligands” (J Med Chem, 2013):
The source made the active and inactive calls.

Legend:
[1] = molecular target: T1, Kappa-type opioid receptor (Homo sapiens, UniProt P41145); format: functional, cell-based, CHO
[2] = molecular target: Mu-type opioid receptor (Rattus norvegicus) (UniProt P33535); assay: Agonist activity at rat MOR expressed in rat C6 cells assessed as stimulation of [35S]GTPgammaS binding at 10 uM after 1 hr by liquid scintillation counting analysis relative to DAMGO; format: functional, cell-based
[3] = molecular target: Delta-type opioid receptor (Rattus norvegicus) (UniProt P33533); assay: Agonist activity at rat DOR expressed in rat C6 cells assessed as stimulation of [35S]GTPgammaS binding at 10 uM after 1 hr by liquid scintillation counting analysis relative to DPDPE; format: functional, cell-based
[4] = molecular target: T2, Delta-type opioid receptor (Rattus norvegicus, UniProt P33533); assay: Agonist activity at rat DOR expressed in rat C6 cells assessed as stimulation of [35S]GTPgammaS binding after 1 hr by liquid scintillation counting analysis; format: functional, cell-based
[5] = molecular target: T1, Kappa-type opioid receptor; format: cell-based, CHO
[6] = molecular target: Delta-type opioid receptor (Rattus norvegicus) (UniProt P33533); conditions: C6
[7] = molecular target: T2, Delta-type opioid receptor; assay: Displacement of [3H]diprenorphine from rat DOR expressed in rat C6 cells after 1 hr by liquid scintillation counting analysis; format: cell-based
[8] = molecular target: T3, Mu-type opioid receptor (Rattus norvegicus, UniProt P33535); assay: Displacement of [3H]diprenorphine from rat MOR expressed in rat C6 cells after 1 hr by liquid scintillation counting analysis; format: cell-based
[9] = molecular target: T3, Mu-type opioid receptor; assay: Agonist activity at rat MOR expressed in rat C6 cells assessed as stimulation of [35S]GTPgammaS binding after 1 hr by liquid scintillation counting analysis; format: functional, cell-based
[10] = molecular target: T1, Kappa-type opioid receptor; conditions: CHO, 10 uM
[11] = tested on: Mus musculus; assay: Antinociceptive activity in C57BL/6 mouse assessed as duration of maximal activity at 10 mg/kg, ip by warm water tail withdrawal assay; format: functional; conditions: route intraperitoneal
Summary of the method: (§1)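 Male C57BL/6 mice given a single ip dose of 10 mg/kg. Tail-withdrawal latency (50 °C water, 20 s cutoff) measured at varying times after dosing to build a time course.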

[12] = tested on: Mus musculus; assay: Antinociceptive activity in C57BL/6 mouse assessed as tail withdrawal latency at 3.2 to 32 mg/kg, ip after 30 mins by warm water tail withdrawal assay in presence of opioid antagonist naltrexone; format: functional, organism-based
Summary of the method: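 Male C57BL/6 mice pretreated ip with naltrexone 1 mg/kg, 30 min before testing. Cumulative ip dosing to totals of 3.2, 10 and 32 mg/kg at 30 min intervals, with latency read 30 min after each injection. Tail tip immersed in 50 °C water, 20 s cutoff.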

[13] = tested on: Mus musculus; assay: Antinociceptive activity in ip dosed C57BL/6 mouse assessed as tail withdrawal latency after 30 mins by warm water tail withdrawal assay; format: functional
[14] = tested on: Mus musculus; assay: Antinociceptive activity in C57BL/6 mouse assessed as increase in duration of maximal activity at 10 mg/kg, ip by warm water tail withdrawal assay; format: functional, organism-based; design: dose 10 mg/kg
Summary of the method: as §1

T1 sequence (P41145 whole entry): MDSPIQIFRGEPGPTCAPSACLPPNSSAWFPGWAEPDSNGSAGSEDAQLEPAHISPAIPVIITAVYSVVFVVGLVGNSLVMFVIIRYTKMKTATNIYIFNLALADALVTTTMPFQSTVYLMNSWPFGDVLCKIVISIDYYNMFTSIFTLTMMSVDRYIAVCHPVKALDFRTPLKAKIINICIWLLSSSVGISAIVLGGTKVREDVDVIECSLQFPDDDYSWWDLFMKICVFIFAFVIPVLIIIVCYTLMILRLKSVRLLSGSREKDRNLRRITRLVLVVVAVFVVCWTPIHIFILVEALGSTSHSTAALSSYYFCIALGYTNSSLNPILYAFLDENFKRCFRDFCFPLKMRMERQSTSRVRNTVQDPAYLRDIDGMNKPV
Mu-type opioid receptor (Rattus norvegicus), sequence (P33535 whole entry): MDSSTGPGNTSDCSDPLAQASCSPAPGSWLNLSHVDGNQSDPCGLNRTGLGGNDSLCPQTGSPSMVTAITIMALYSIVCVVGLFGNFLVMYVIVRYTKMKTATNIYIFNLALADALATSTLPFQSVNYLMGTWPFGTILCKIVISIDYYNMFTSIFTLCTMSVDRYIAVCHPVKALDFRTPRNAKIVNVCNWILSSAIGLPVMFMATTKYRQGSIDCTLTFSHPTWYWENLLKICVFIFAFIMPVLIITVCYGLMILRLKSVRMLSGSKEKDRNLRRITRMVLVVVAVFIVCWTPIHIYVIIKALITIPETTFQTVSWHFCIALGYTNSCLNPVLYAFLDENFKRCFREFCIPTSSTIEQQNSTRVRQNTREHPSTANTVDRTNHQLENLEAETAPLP
T2 sequence (P33533 whole entry): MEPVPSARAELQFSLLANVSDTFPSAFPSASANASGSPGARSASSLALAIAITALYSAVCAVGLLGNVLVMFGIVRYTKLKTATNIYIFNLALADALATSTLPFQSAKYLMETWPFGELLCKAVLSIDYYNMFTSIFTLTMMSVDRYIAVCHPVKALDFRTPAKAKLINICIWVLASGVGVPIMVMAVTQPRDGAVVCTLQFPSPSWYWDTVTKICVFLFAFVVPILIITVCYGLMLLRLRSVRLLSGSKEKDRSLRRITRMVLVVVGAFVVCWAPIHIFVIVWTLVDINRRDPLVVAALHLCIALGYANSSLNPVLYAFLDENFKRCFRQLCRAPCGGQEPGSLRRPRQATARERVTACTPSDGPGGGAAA
T3 sequence (P33535 whole entry): as the sequence (P33535 whole entry) above
Delta-type opioid receptor (Rattus norvegicus), sequence (P33533 whole entry): as the sequence (P33533 whole entry) above

**Q.** What does the source list for Cc1cc(O)cc(C)c1C[C@H](N)C(=O)N[C@@H]1CCNc2ccc(Cc3cccc4ccccc34)cc21?
**A.** EC50 ([1]; cho): Not Active; Emax [2]: 93%; Emax [3]: 15%

**Q.** For Cc1cc(O)cc(C)c1C[C@H](N)C(=O)N[C@@H]1CCNc2ccc(CCc3ccccc3)cc21, which EC50 ([1]; cho) is on record?
**A.** Not Active

**Q.** And the EC50 [4]?
**A.** Not Active

**Q.** And the Emax [2]?
**A.** 45%

**Q.** For Cc1cc(O)cc(C)c1C[C@H](N)C(=O)N[C@@H]1CCNc2ccc(Cc3ccc4ccccc4c3)cc21, which Ki [5] is on record?
**A.** 54 nM

**Q.** And the Ke [6]?
**A.** 34.3 nM

**Q.** What about the EC50 ([1]; cho) of the same molecule?
**A.** Not Active

**Q.** And the EC50 [4]?
**A.** Not Active

**Q.** And the Ki [7]?
**A.** 10 nM

**Q.** And the Emax [2]?
**A.** 96%

**Q.** For Cc1cc(O)cc(C)c1C[C@H](N)C(=O)N[C@@H]1CCNc2ccc(CC3Cc4ccccc4C3)cc21, which Ki [8] is on record?
**A.** 0.16 nM

**Q.** What about the EC50 [9] of the same molecule?
**A.** 0.24 nM

**Q.** And the Ki [5]?
**A.** 1.2 nM

**Q.** And the EC50 ([1]; read-out: EC50)?
**A.** 68 nM

**Q.** What about the EC50 [4] of the same molecule?
**A.** Not Active

**Q.** What about the Ki [7] of the same molecule?
**A.** 4.1 nM

**Q.** What about the Emax [2] of the same molecule?
**A.** 86%

**Q.** What about the Emax [10] of the same molecule?
**A.** 38%

**Q.** What does the source list for Cc1cc(O)cc(C)c1C[C@H](N)C(=O)N[C@@H]1CCNc2ccc(Cc3ccccc3)cc21?
**A.** Time [11]: 60 min; Activity [12]: inactive; Activity [13]: Dose-dependent effect; ED50 ([13]; C57BL/6, Tail, 0.5 h): 3 mg/kg

**Q.** For CN1CC[C@]23c4c5ccc(O)c4O[C@H]2[C@@H](O)C=C[C@H]3[C@H]1C5, which Activity [14] is on record?
**A.** Active
